Experimental data collected from several papers.
Compare with care: the assays were run in different laboratories.

CSc1nccc(C(=O)N[C@@H](CCC(=O)O)C(=O)N[C@@H](Cc2ccc3ccccc3c2)C(=O)N[C@@H](CC(C)C)C(=O)NC2CC2c2ccccc2)n1 (stereo partly shown)
half-life (metabolic stability; human, plasma): 36.9 h

NC(=O)N1c2ccccc2C=Cc2ccccc21
half-life (metabolic stability; human, liver microsomes; 1 µM): > 3 h

CCOc1ccc(N(C)S(=O)(=O)c2cc(Cl)sc2C(=O)Nc2cc(Cl)cc(C(=O)O)c2)cc1OC
MRT(0-inf) (male C57BL/6 mouse, plasma; intraperitoneal, 10 mg/kg): 0.781 h

CCC(CC)COC(=O)[C@H](C)N[P@](=O)(OC[C@@H]1C[C@@H](O)[C@H](n2cnc3c(N)ncnc32)O1)Oc1ccccc1
half-life (metabolic stability; human, liver microsomes; 1 µM): 0.0137 h

O=[N+]([O-])c1ccc(-c2ccc(O)cc2)c2cccnc12
MRT(0-inf) (male CD-1 mouse, plasma; intravenous, 1 mg/kg): 0.11 h

CCOC(=O)c1cc(Cl)cc(NC(=O)c2sc(Cl)cc2S(=O)(=O)N(C)c2ccc(OCC)c(OC)c2)c1
MRT(0-inf) (male C57BL/6 mouse, brain; intraperitoneal, 10 mg/kg): 3.28 h

COc1cc(C(=O)OCCCN2CCCN(CCCOC(=O)c3cc(OC)c(OC)c(OC)c3)CC2)cc(OC)c1OC
MRT(0-inf) (male CD-1 mouse, brain; subcutaneous): 1.72 h

C=CS(=O)(=O)c1ccc(Nc2nc(OCC3CCCCC3)c3nc[nH]c3n2)cc1
MRT(0-t) (male BALB/c mouse, plasma; intravenous, 20 mg/kg, single dose): 0.71 h

CC(=O)O[C@@]12CO[C@@H]1C[C@H](O)[C@@]1(C)C(=O)[C@H](O)C3=C(C)[C@@H](OC(=O)[C@H](O)[C@@H](NC(=O)OC(C)(C)C)c4ccccc4)C[C@@](O)([C@@H](OC(=O)c4ccccc4)[C@H]21)C3(C)C
MRT (male Kunming mouse, liver; oral, 20 mg/kg): 5.7 h

CCN1CCN(Cc2ccc(NC(=O)c3ccc(C)c(NC(=O)c4cncc(-c5cccs5)c4)c3)cc2C(F)(F)F)CC1
MRT (mouse, plasma; intraperitoneal, 15 mg/kg, single dose): 3.09 h
